Measurements as given in the RNAGym collection of RNA variant scans (doi:10.1002/anie.201605470).

B1: Osa-1-4 twister ribozyme (parent)
chain: CCGCCUAACACUGCCAAUGCCGGUCCCAAGCCCGGAUAAAAGUGGAGGGGGCGG

Variants of: B1
Assay: self-cleavage, relative activity (ratio to wild type); higher = more cleavage; co-transcriptional
Procedure, shortened: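 A DNA template encoding a 54-nucleotide twister ribozyme from Oryza sativa was made so that each of the 48 positions downstream of the cleavage site carried 97 % wild-type base and 1 % of each other base. Transcription in vitro ran for 2 h at 37 °C, during which the ribozyme could cleave itself. Reverse transcription used a template-switching oligonucleotide, and the products were PCR-amplified and deep-sequenced. Each read was scored as cleaved or uncleaved by whether upstream sequence was present, and relative activity is the fraction cleaved normalised to wild type.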

Variant	self-cleavage
CCGCCUGAGACUGCCAAUGCCGGUCCCAAGCCCGGAUAAAAGUGGAGGGGGCGG [A7G C9G]	0.29
CCGCCUGAAACUGCCAAUGCCGGUCCCAAGCCCGGAUAAAAGUGGAGGGGGCGG [A7G C9A]	0.11
CCGCCUGAUACUGCCAAUGCCGGUCCCAAGCCCGGAUAAAAGUGGAGGGGGCGG [A7G C9U]	0.19
CCGCCUGCCACUGCCAAUGCCGGUCCCAAGCCCGGAUAAAAGUGGAGGGGGCGG [A7G A8C]	0.1
CCGCCUGGCACUGCCAAUGCCGGUCCCAAGCCCGGAUAAAAGUGGAGGGGGCGG [A7G A8G]	0.28
CCGCCUGUCACUGCCAAUGCCGGUCCCAAGCCCGGAUAAAAGUGGAGGGGGCGG [A7G A8U]	0.1
CCGCCUGACACUGCCAAUGCCGGUCCCAAGGCCGGAUAAAAGUGGAGGGGGCGG [A7G C31G]	0.14
CCGCCUGACACUGCCAAUGCCGGUCCCAAGUCCGGAUAAAAGUGGAGGGGGCGG [A7G C31U]	0.09
CCGCCUGACACUGCCAAUGCCGGUCCCAAGACCGGAUAAAAGUGGAGGGGGCGG [A7G C31A]	0.03
CCGCCUGACAGUGCCAAUGCCGGUCCCAAGCCCGGAUAAAAGUGGAGGGGGCGG [A7G C11G]	0.1
CCGCCUGACAUUGCCAAUGCCGGUCCCAAGCCCGGAUAAAAGUGGAGGGGGCGG [A7G C11U]	0.15
CCGCCUGACAAUGCCAAUGCCGGUCCCAAGCCCGGAUAAAAGUGGAGGGGGCGG [A7G C11A]	0.13
CCGCCUCACACUGCCAAUGCCGGACCCAAGCCCGGAUAAAAGUGGAGGGGGCGG [A7C U24A]	0.04
CCGCCUCACACUGCCAAUGCCGGCCCCAAGCCCGGAUAAAAGUGGAGGGGGCGG [A7C U24C]	0.03
CCGCCUCACACUGCCAAUGCCGGGCCCAAGCCCGGAUAAAAGUGGAGGGGGCGG [A7C U24G]	0.01
CCGCCUGACACUGCCAAUGCCGGUGCCAAGCCCGGAUAAAAGUGGAGGGGGCGG [A7G C25G]	0.06
CCGCCUGACACUGCCAAUGCCGGUACCAAGCCCGGAUAAAAGUGGAGGGGGCGG [A7G C25A]	0.05
CCGCCUGACACUGCCAAUGCCGGUUCCAAGCCCGGAUAAAAGUGGAGGGGGCGG [A7G C25U]	0.17
CCGCCUGACACUGGCAAUGCCGGUCCCAAGCCCGGAUAAAAGUGGAGGGGGCGG [A7G C14G]	0.32
CCGCCUGACACUGACAAUGCCGGUCCCAAGCCCGGAUAAAAGUGGAGGGGGCGG [A7G C14A]	0.04
CCGCCUGACACUGUCAAUGCCGGUCCCAAGCCCGGAUAAAAGUGGAGGGGGCGG [A7G C14U]	0.1
CCGCCUCACACUGCCAAUGCCGGUCCCAAGCCCGGAUAAAAGAGGAGGGGGCGG [A7C U43A]	0.06
CCGCCUCACACUGCCAAUGCCGGUCCCAAGCCCGGAUAAAAGCGGAGGGGGCGG [A7C U43C]	0.04
CCGCCUCACACUGCCAAUGCCGGUCCCAAGCCCGGAUAAAAGGGGAGGGGGCGG [A7C U43G]	0.06
CCGCCUGACACUGCGAAUGCCGGUCCCAAGCCCGGAUAAAAGUGGAGGGGGCGG [A7G C15G]	0.27

Variant	self-cleavage
CCGCCUGACACUGCUAAUGCCGGUCCCAAGCCCGGAUAAAAGUGGAGGGGGCGG [A7G C15U]	0.09
CCGCCUGACACUGCAAAUGCCGGUCCCAAGCCCGGAUAAAAGUGGAGGGGGCGG [A7G C15A]	0.12
CCGCCUGACACUGCCAAUGCCGGUCACAAGCCCGGAUAAAAGUGGAGGGGGCGG [A7G C26A]	0.04
CCGCCUGACACUGCCAAUGCCGGUCGCAAGCCCGGAUAAAAGUGGAGGGGGCGG [A7G C26G]	0.19
CCGCCUGACACUGCCAAUGCCGGUCUCAAGCCCGGAUAAAAGUGGAGGGGGCGG [A7G C26U]	0.13
CCGCCUGACACUGCCAAUGUCGGUCCCAAGCCCGGAUAAAAGUGGAGGGGGCGG [A7G C20U]	0.43
CCGCCUGACACUGCCAAUGGCGGUCCCAAGCCCGGAUAAAAGUGGAGGGGGCGG [A7G C20G]	0.11
CCGCCUGACACUGCCAAUGACGGUCCCAAGCCCGGAUAAAAGUGGAGGGGGCGG [A7G C20A]	0.5
CCGCCUCACACUGCCAAGGCCGGUCCCAAGCCCGGAUAAAAGUGGAGGGGGCGG [A7C U18G]	0.08
CCGCCUCACACUGCCAAAGCCGGUCCCAAGCCCGGAUAAAAGUGGAGGGGGCGG [A7C U18A]	0.04
CCGCCUCACACUGCCAACGCCGGUCCCAAGCCCGGAUAAAAGUGGAGGGGGCGG [A7C U18C]	0.06
CCGCCUGACACUGCCAAUGCCGGUCCGAAGCCCGGAUAAAAGUGGAGGGGGCGG [A7G C27G]	0.07
CCGCCUGACACUGCCAAUGCCGGUCCAAAGCCCGGAUAAAAGUGGAGGGGGCGG [A7G C27A]	0.07
CCGCCUGACACUGCCAAUGCCGGUCCUAAGCCCGGAUAAAAGUGGAGGGGGCGG [A7G C27U]	0.1
CCGCCUGACACUGCCAAUGCCGGUCCCAAGCCCGGAUAAAAGUGGAGGGGGCGG [A7G]	0.49
CCGCCUCACACUGCCAAUGCCGGUCCCAAGCCCGGAGAAAAGUGGAGGGGGCGG [A7C U37G]	0.07
CCGCCUCACACUGCCAAUGCCGGUCCCAAGCCCGGACAAAAGUGGAGGGGGCGG [A7C U37C]	0.06
CCGCCUCACACUGCCAAUGCCGGUCCCAAGCCCGGAAAAAAGUGGAGGGGGCGG [A7C U37A]	0.02
CCGCCUGACACUGCCAAUGCCGGUCCCAAGCGCGGAUAAAAGUGGAGGGGGCGG [A7G C32G]	0.09
CCGCCUGACACUGCCAAUGCCGGUCCCAAGCACGGAUAAAAGUGGAGGGGGCGG [A7G C32A]	0.05
CCGCCUGACACUGCCAAUGCCGGUCCCAAGCUCGGAUAAAAGUGGAGGGGGCGG [A7G C32U]	0.08
CCGCCUGACACUGCCAAUGCAGGUCCCAAGCCCGGAUAAAAGUGGAGGGGGCGG [A7G C21A]	0.1
CCGCCUGACACUGCCAAUGCUGGUCCCAAGCCCGGAUAAAAGUGGAGGGGGCGG [A7G C21U]	0.23
CCGCCUGACACUGCCAAUGCGGGUCCCAAGCCCGGAUAAAAGUGGAGGGGGCGG [A7G C21G]	0.03
